Test results: ChEMBL document CHEMBL1122551, “Bis(m-nitrophenyl) and bis(p-nitrophenyl) esters and the phosphorodiamidate of thymidine 5'-phosphate as potential sources of intracellular thymidine 5'-phosphate in mouse cells in culture” (J Med Chem, 1984)

What was measured:
[1] = Time for hydrolysis of half the starting material was studied at a temperature of 27 degrees celsius and aqueous 50 mM phosphate + 10 % p-dioxane (pH 7.6) as medium; format: ADME; settings: phosphate buffer with 10% p-dioxane
Outline: (§1)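 Hydrolysis in aqueous 50 mM potassium phosphate, pH 7.6, starting at 0.05 mM substrate. Nitrophenol release was followed spectrophotometrically at 400 nm. Half-life is the time for hydrolysis of half the starting material.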

[2] = test system: LM; assay: Rate of incorporation of [3H]- into DNA fraction of mouse LM(TK-) cells after 19h of pre-incubation, expressed as cpm 1/(10e6 cells) 1/h; format: functional
Outline: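 LM(TK-) thymidine-kinase-deficient mouse fibroblasts in DMEM with 10% FBS at 37 °C in 5% CO2. Cells were exposed to [methyl-3H]-labeled compound at 0.9 μM and 1 μCi/mL (0.5% EtOH) for 19 h. Acid-insoluble 3H was counted on CCl3CO2H-washed filters. Rate was expressed per 10^6 cells per hour, using Coulter counts.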

[3] = Time for hydrolysis of half the starting material was studied at a temperature of 23 degrees celsius and aqueous 50 mM phosphate + 10 % p-dioxane (pH 7.6) as medium; format: ADME, Rattus norvegicus; settings: phosphate buffer with 10% p-dioxane; outline: as §1
[4] = Time for hydrolysis of half the starting material was studied at a temperature of 37 degrees celsius and aqueous 50 mM phosphate (pH 6) as medium; format: ADME; settings: phosphate buffer
Outline: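 Stability in 50 mM potassium phosphate at pH 7.6 or 6.0, 37 °C, followed by paper electrophoresis for up to 72 h. Half-life is the time for hydrolysis of half the starting material.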

[5] = Time for hydrolysis of half the starting material was studied at a temperature of 37 degrees celsius and aqueous 50 mM phosphate + 10 % p-dioxane (pH 7.6) as medium(d=no hydrolysis after 72 h); format: ADME; settings: phosphate buffer with 10% p-dioxane
[6] = Time for hydrolysis of half the starting material was studied at a temperature of 27 degrees celsius and aqueous 50 mM phosphate (pH 7.6) as medium.; format: ADME; settings: phosphate buffer; outline: as §1
[7] = test system: LM; assay: Rate of incorporation of [3H]-into DNA fraction of mouse LM(TK-) cells after 2 hr of pre-incubation, expressed as cpm 1/(10e6 cells) 1/h; format: functional
Outline: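 LM(TK⁻) mouse L fibroblasts (thymidine-kinase deficient) in DMEM with 10% FBS, 37 °C, 5% CO2. Seeded in 6-cm dishes and grown overnight. Medium replaced with 0.017 μM [1',2',5-³H]-2'-deoxycytidine at 1 μCi/mL, 0.5% EtOH, for 2 h. Cells trypsinized, filter-collected, washed with 5% CCl3CO2H and 70% ethanol, then scintillation-counted. Zero-time blanks taken; cells per dish counted by Coulter.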

In the case of CCOP(=O)(Oc1ccc([N+](=O)[O-])cc1)Oc1ccc([N+](=O)[O-])cc1, the half-life [1] is reported as 120 min.
Cc1cn([C@H]2C[C@H](O)[C@@H](CO)O2)c(=O)[nH]c1=O [DOXRIBTIMINE] gave an Activity [2] of 53.
Work on Cc1cn([C@H]2C[C@H](O)[C@@H](COP(=O)(Oc3cccc([N+](=O)[O-])c3)Oc3cccc([N+](=O)[O-])c3)O2)c(=O)[nH]c1=O yielded a half-life [3] of 285 min and an Activity [2] of 18.1.
For Cc1cn([C@H]2C[C@H](O)[C@@H](COP(N)(N)=O)O2)c(=O)[nH]c1=O, the half-life [4] was > 3 days and the half-life [5] was > 3 days.
In the case of Cc1cn([C@H]2C[C@H](O)[C@@H](COP(=O)(Oc3ccc([N+](=O)[O-])cc3)Oc3ccc([N+](=O)[O-])cc3)O2)c(=O)[nH]c1=O, the half-life [1] is reported as 34.8 min and the half-life [6] is reported as 49.8 min.
Nc1ccn([C@H]2C[C@H](O)[C@@H](CO)O2)c(=O)n1 [DOXECITINE] gave an Activity [7] of 21960.
With Cc1cn([C@H]2C[C@H](O)[C@@H](COP(=O)(O)Oc3cccc([N+](=O)[O-])c3)O2)c(=O)[nH]c1=O the Activity [2] was 37.6.
